ChEMBL document CHEMBL5724801, “EUbOPEN Chemogenomics Library - Multiplex” (2024)
Several values for one entry are separate records, joined by “and”; a condition that tells them apart may be missing. Equal entries are not always repeated.

Test system: U2OS
Assay: Multiplex assay against U2OS
Format: toxicity, cell-based
Conditions: human
Summary of the method: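 On a CQ1 microscope at 37°C and 5% CO2, live cells were imaged after compound addition. They had been stained at seeding with Hoechst33342, BioTracker Green Microtubule Cytoskeleton Dye, MitoTracker Red and Annexin V Alexa Fluor 680. CellPathfinder machine-learning gating assigned cells to Hoechst high-intensity objects or normal cells, normal cells to healthy, pyknosed or fragmented nuclei, and pyknosed cells to mitotic or apoptotic. Tubulin, mitochondrial-mass and membrane-permeability phenotypes are per cents of healthy-nucleus cells.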

[1] = 12 h, 1 µM, compound concentration 1 uM
[2] = 12 h, 10 µM, compound concentration 10 uM
[3] = 24 h, 1 µM, compound concentration 1 uM
[4] = 24 h, 10 µM, compound concentration 10 uM
[5] = 48 h, 1 µM, compound concentration 1 uM
[6] = 48 h, 10 µM, compound concentration 10 uM

COc1c(C)cc(NC(=O)c2nn(Cc3ccc(F)cc3)c3c2CN(C(=O)c2ccc[nH]2)C[C@]3(C)C(N)=O)cc1C
Population Apoptotic (%) [1]: 65% and 83% | Population Fragmented Nuclei (%) [1]: 22% and 21% | Population Healthy Nuclei (%) [1]: 65% and 72% | Population Hoechst High Intensity Objects (%) [1]: 2% | Population Membrane Permeable-Phenotype (%) [1]: 8% | Population Mitochondria Different-Phenotype (%) [1]: 3% and 12% | Population Mitotic Cells (%) [1]: 34% and 16% | Population Normal (%) [1]: 97% | Population Pyknosed Nuclei (%) [1]: 12% and 6% | Population Tubulin-Different-Phenotype (%) [1]: 5% and 9% | Total Cell Count [1]: 247 and 102 | Population Apoptotic (%) [2]: 33% and 60% | Population Fragmented Nuclei (%) [2]: 26% and 11% | Population Healthy Nuclei (%) [2]: 43% and 66% | Population Hoechst High Intensity Objects (%) [2]: 9% and 8% | Population Membrane Permeable-Phenotype (%) [2]: 77% and 54% | Population Mitochondria Different-Phenotype (%) [2]: 90% and 97% | Population Mitotic Cells (%) [2]: 66% and 39% | Population Normal (%) [2]: 90% and 91% | Population Pyknosed Nuclei (%) [2]: 29% and 21% | Population Tubulin-Different-Phenotype (%) [2]: 95% and 100% | Total Cell Count [2]: 223 and 119 | Population Apoptotic (%) [3]: 67% and 61% | Population Fragmented Nuclei (%) [3]: 16% and 17% | Population Healthy Nuclei (%) [3]: 71% and 70% | Population Hoechst High Intensity Objects (%) [3]: 5% and 0% | Population Membrane Permeable-Phenotype (%) [3]: 8% and 7% | Population Mitochondria Different-Phenotype (%) [3]: 6% and 2% | Population Mitotic Cells (%) [3]: 32% and 38% | Population Normal (%) [3]: 94% and 99% | Population Pyknosed Nuclei (%) [3]: 12% and 11% | Population Tubulin-Different-Phenotype (%) [3]: 7% and 6% | Total Cell Count [3]: 265 and 111 | Population Apoptotic (%) [4]: 66% and 65% | Population Fragmented Nuclei (%) [4]: 26% and 13% | Population Healthy Nuclei (%) [4]: 41% and 53% | Population Hoechst High Intensity Objects (%) [4]: 12% and 7% | Population Membrane Permeable-Phenotype (%) [4]: 46% and 49% | Population Mitochondria Different-Phenotype (%) [4]: 92% and 91% | Population Mitotic Cells (%) [4]: 33% and 34% | Population Normal (%) [4]: 87% and 92% | Population Pyknosed Nuclei (%) [4]: 31% and 33% | Population Tubulin-Different-Phenotype (%) [4]: 94% and 91% | Total Cell Count [4]: 216 and 123 | Population Apoptotic (%) [5]: 79% and 84% | Population Fragmented Nuclei (%) [5]: 18% and 15% | Population Healthy Nuclei (%) [5]: 68% and 70% | Population Hoechst High Intensity Objects (%) [5]: 2% and 5% | Population Membrane Permeable-Phenotype (%) [5]: 4% and 9% | Population Mitochondria Different-Phenotype (%) [5]: 3% and 4% | Population Mitotic Cells (%) [5]: 20% and 15% | Population Normal (%) [5]: 97% and 94% | Population Pyknosed Nuclei (%) [5]: 13% | Population Tubulin-Different-Phenotype (%) [5]: 2% and 5% | Total Cell Count [5]: 365 and 152 | Population Apoptotic (%) [6]: 84% and 87% | Population Fragmented Nuclei (%) [6]: 31% and 22% | Population Healthy Nuclei (%) [6]: 24% and 47% | Population Hoechst High Intensity Objects (%) [6]: 17% and 9% | Population Membrane Permeable-Phenotype (%) [6]: 69% and 50% | Population Mitochondria Different-Phenotype (%) [6]: 85% and 81% | Population Mitotic Cells (%) [6]: 15% and 12% | Population Normal (%) [6]: 82% and 90% | Population Pyknosed Nuclei (%) [6]: 44% and 29% | Population Tubulin-Different-Phenotype (%) [6]: 90% and 80% | Total Cell Count [6]: 212 and 150

S=C(NCCCc1c[nH]cn1)NCCCN(Cc1ccc(Cl)c(Cl)c1)c1ccc(Br)cn1
Population Apoptotic (%) [1]: 75% and 80% | Population Fragmented Nuclei (%) [1]: 27% and 20% | Population Healthy Nuclei (%) [1]: 63% and 68% | Population Hoechst High Intensity Objects (%) [1]: 2% and 3% | Population Membrane Permeable-Phenotype (%) [1]: 13% and 6% | Population Mitochondria Different-Phenotype (%) [1]: 2% and 9% | Population Mitotic Cells (%) [1]: 25% and 20% | Population Normal (%) [1]: 97% and 96% | Population Pyknosed Nuclei (%) [1]: 9% and 11% | Population Tubulin-Different-Phenotype (%) [1]: 6% and 1% | Total Cell Count [1]: 228 and 93 | Population Apoptotic (%) [2]: 66% and 58% | Population Fragmented Nuclei (%) [2]: 27% and 24% | Population Healthy Nuclei (%) [2]: 46% | Population Hoechst High Intensity Objects (%) [2]: 6% and 0% | Population Membrane Permeable-Phenotype (%) [2]: 86% and 84% | Population Mitochondria Different-Phenotype (%) [2]: 26% and 60% | Population Mitotic Cells (%) [2]: 33% and 41% | Population Normal (%) [2]: 93% and 100% | Population Pyknosed Nuclei (%) [2]: 26% and 29% | Population Tubulin-Different-Phenotype (%) [2]: 83% and 89% | Total Cell Count [2]: 220 and 82 | Population Apoptotic (%) [3]: 81% and 100% | Population Fragmented Nuclei (%) [3]: 22% and 30% | Population Healthy Nuclei (%) [3]: 69% and 65% | Population Hoechst High Intensity Objects (%) [3]: 3% and 1% | Population Membrane Permeable-Phenotype (%) [3]: 11% and 7% | Population Mitochondria Different-Phenotype (%) [3]: 3% and 5% | Population Mitotic Cells (%) [3]: 18% and 0% | Population Normal (%) [3]: 96% and 98% | Population Pyknosed Nuclei (%) [3]: 8% and 4% | Population Tubulin-Different-Phenotype (%) [3]: 9% and 3% | Total Cell Count [3]: 285 and 125 | Population Apoptotic (%) [4]: 62% and 60% | Population Fragmented Nuclei (%) [4]: 33% and 29% | Population Healthy Nuclei (%) [4]: 38% and 40% | Population Hoechst High Intensity Objects (%) [4]: 5% and 2% | Population Membrane Permeable-Phenotype (%) [4]: 59% and 77% | Population Mitochondria Different-Phenotype (%) [4]: 17% and 32% | Population Mitotic Cells (%) [4]: 37% and 39% | Population Normal (%) [4]: 94% and 97% | Population Pyknosed Nuclei (%) [4]: 28% and 29% | Population Tubulin-Different-Phenotype (%) [4]: 54% and 64% | Total Cell Count [4]: 227 and 79 | Population Apoptotic (%) [5]: 83% and 87% | Population Fragmented Nuclei (%) [5]: 17% and 28% | Population Healthy Nuclei (%) [5]: 74% and 60% | Population Hoechst High Intensity Objects (%) [5]: 1% and 0% | Population Membrane Permeable-Phenotype (%) [5]: 5% | Population Mitochondria Different-Phenotype (%) [5]: 3% | Population Mitotic Cells (%) [5]: 16% and 12% | Population Normal (%) [5]: 98% and 99% | Population Pyknosed Nuclei (%) [5]: 7% and 11% | Population Tubulin-Different-Phenotype (%) [5]: 2% and 3% | Total Cell Count [5]: 409 and 211 | Population Apoptotic (%) [6]: 70% and 73% | Population Fragmented Nuclei (%) [6]: 43% and 50% | Population Healthy Nuclei (%) [6]: 8% and 15% | Population Hoechst High Intensity Objects (%) [6]: 21% and 15% | Population Membrane Permeable-Phenotype (%) [6]: 46% and 57% | Population Mitochondria Different-Phenotype (%) [6]: 20% and 42% | Population Mitotic Cells (%) [6]: 29% and 26% | Population Normal (%) [6]: 78% and 84% | Population Pyknosed Nuclei (%) [6]: 47% and 33% | Population Tubulin-Different-Phenotype (%) [6]: 26% and 57% | Total Cell Count [6]: 230 and 105

C[C@@H]1CC(=O)Nc2cccc(-c3ccc4c(c3)c(-c3cnn(C)c3)nn4C)c2N1
Population Apoptotic (%) [1]: 92% and 88% | Population Fragmented Nuclei (%) [1]: 20% and 16% | Population Healthy Nuclei (%) [1]: 73% and 75% | Population Hoechst High Intensity Objects (%) [1]: 1% | Population Membrane Permeable-Phenotype (%) [1]: 7% and 5% | Population Mitochondria Different-Phenotype (%) [1]: 4% and 2% | Population Mitotic Cells (%) [1]: 7% and 11% | Population Normal (%) [1]: 98% | Population Pyknosed Nuclei (%) [1]: 6% and 7% | Population Tubulin-Different-Phenotype (%) [1]: 6% and 2% | Total Cell Count [1]: 233 and 116 | Population Apoptotic (%) [2]: 86% and 33% | Population Fragmented Nuclei (%) [2]: 29% and 21% | Population Healthy Nuclei (%) [2]: 58% and 74% | Population Hoechst High Intensity Objects (%) [2]: 2% and 1% | Population Membrane Permeable-Phenotype (%) [2]: 11% and 7% | Population Mitochondria Different-Phenotype (%) [2]: 11% and 7% | Population Normal (%) [2]: 97% and 98% | Population Pyknosed Nuclei (%) [2]: 12% and 4% | Population Tubulin-Different-Phenotype (%) [2]: 8% | Population Apoptotic (%) [3]: 95% and 100% | Population Fragmented Nuclei (%) [3]: 20% and 22% | Population Healthy Nuclei (%) [3]: 71% and 74% | Population Hoechst High Intensity Objects (%) [3]: 2% and 1% | Population Membrane Permeable-Phenotype (%) [3]: 5% and 1% | Population Mitochondria Different-Phenotype (%) [3]: 2% and 1% | Population Mitotic Cells (%) [3]: 4% and 0% | Population Normal (%) [3]: 97% and 98% | Population Pyknosed Nuclei (%) [3]: 7% and 4% | Population Tubulin-Different-Phenotype (%) [3]: 2% and 0% | Total Cell Count [3]: 294 and 152 | Population Apoptotic (%) [4]: 90% and 83% | Population Fragmented Nuclei (%) [4]: 24% and 15% | Population Healthy Nuclei (%) [4]: 63% and 78% | Population Hoechst High Intensity Objects (%) [4]: 4% and 1% | Population Membrane Permeable-Phenotype (%) [4]: 7% and 6% | Population Mitochondria Different-Phenotype (%) [4]: 6% and 1% | Population Mitotic Cells (%) [4]: 10% and 16% | Population Normal (%) [4]: 95% and 98% | Population Pyknosed Nuclei (%) [4]: 11% and 6% | Population Tubulin-Different-Phenotype (%) [4]: 3% and 4% | Total Cell Count [4]: 266 and 97 | Population Apoptotic (%) [5]: 100% | Population Fragmented Nuclei (%) [5]: 19% and 13% | Population Healthy Nuclei (%) [5]: 73% and 77% | Population Hoechst High Intensity Objects (%) [5]: 1% | Population Membrane Permeable-Phenotype (%) [5]: 4% and 2% | Population Mitochondria Different-Phenotype (%) [5]: 2% | Population Mitotic Cells (%) [5]: 0% | Population Normal (%) [5]: 98% | Population Pyknosed Nuclei (%) [5]: 6% and 8% | Population Tubulin-Different-Phenotype (%) [5]: 3% and 2% | Total Cell Count [5]: 437 and 224 | Population Apoptotic (%) [6]: 100% | Population Fragmented Nuclei (%) [6]: 28% and 23% | Population Healthy Nuclei (%) [6]: 65% and 71% | Population Hoechst High Intensity Objects (%) [6]: 3% and 4% | Population Membrane Permeable-Phenotype (%) [6]: 8% and 3% | Population Mitochondria Different-Phenotype (%) [6]: 3% and 0% | Population Mitotic Cells (%) [6]: 0% | Population Normal (%) [6]: 96% and 95% | Population Pyknosed Nuclei (%) [6]: 5% and 4% | Population Tubulin-Different-Phenotype (%) [6]: 5% and 3% | Total Cell Count [6]: 394 and 149
